In ChEMBL document CHEMBL1128681, “Studies on the monoamine oxidase (MAO)-catalyzed oxidation of phenyl-substituted 1-methyl-4-phenoxy-1,2,3,6-tetrahydropyridine derivatives: factors contributing to MAO-A and MAO-B selectivity” (J Med Chem, 1995):

Key:
[1] = biological target: T1, Monoamine oxidase A (amine oxidase [flavin-containing] A) (Homo sapiens, UniProt P21397); experiment: Michaelis-Menten constant for Monoamine oxidase A catalyzed oxidation (Km)
T1 sequence (P21397 whole entry): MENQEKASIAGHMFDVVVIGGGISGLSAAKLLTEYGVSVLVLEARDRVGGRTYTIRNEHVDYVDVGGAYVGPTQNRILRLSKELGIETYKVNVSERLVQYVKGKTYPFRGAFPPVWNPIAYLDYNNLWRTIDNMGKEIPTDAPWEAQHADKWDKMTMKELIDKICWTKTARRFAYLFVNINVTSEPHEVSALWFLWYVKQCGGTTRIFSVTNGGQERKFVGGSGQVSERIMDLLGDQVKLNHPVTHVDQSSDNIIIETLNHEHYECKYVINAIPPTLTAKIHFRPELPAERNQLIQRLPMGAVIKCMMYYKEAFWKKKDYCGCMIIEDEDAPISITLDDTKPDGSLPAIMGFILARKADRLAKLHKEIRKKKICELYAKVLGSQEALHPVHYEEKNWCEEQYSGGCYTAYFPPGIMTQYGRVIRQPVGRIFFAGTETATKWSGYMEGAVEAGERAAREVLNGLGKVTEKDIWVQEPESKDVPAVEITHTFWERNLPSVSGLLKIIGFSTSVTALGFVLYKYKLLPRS
Outline: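 MAO-A preparation, viscous, diluted with 3 volumes of phosphate buffer just before use; activity standardised with kynuramine at 30 °C. Substrates as oxalate salts at 100–2000 μM final in 100 mM sodium phosphate, pH 7.4, with 0.16 μM MAO-A. Initial oxidation rates were followed spectrophotometrically, and Km came from double-reciprocal plots.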

[2] = biological target: T2, Amine oxidase [flavin-containing] B (Bos taurus, UniProt P56560); experiment: Ratio of catalytic constant and Michaelis-Menten constant for MAO-B.; conditions: cattle
T2 sequence (P56560 whole entry): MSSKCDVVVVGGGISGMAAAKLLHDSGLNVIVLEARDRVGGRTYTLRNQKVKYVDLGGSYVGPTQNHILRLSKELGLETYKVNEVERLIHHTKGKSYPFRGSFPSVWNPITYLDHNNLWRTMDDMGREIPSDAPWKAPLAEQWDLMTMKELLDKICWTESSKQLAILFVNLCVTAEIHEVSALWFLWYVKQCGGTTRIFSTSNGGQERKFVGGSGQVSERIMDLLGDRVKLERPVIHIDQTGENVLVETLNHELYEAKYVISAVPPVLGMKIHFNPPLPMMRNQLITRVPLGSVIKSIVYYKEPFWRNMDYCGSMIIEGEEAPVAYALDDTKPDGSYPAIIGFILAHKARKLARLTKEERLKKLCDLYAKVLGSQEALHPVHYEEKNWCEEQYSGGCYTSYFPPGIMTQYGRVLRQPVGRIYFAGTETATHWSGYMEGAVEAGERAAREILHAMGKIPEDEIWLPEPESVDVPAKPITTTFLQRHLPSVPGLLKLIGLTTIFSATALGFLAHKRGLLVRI
Outline: (§1)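 MAO-B at 0.08 μM final; activity was calibrated with MPTP at 30 °C and the preparation was stored at –15 °C. Substrate range 100–2000 μM in 100 mM sodium phosphate pH 7.4, with spectrophotometric initial oxidation rates. KM and kcat derived from double-reciprocal plots, and kcat/KM calculated from them.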

[3] = biological target: T3, Amine oxidase [flavin-containing] A (Homo sapiens, UniProt P21397); experiment: Ratio of catalytic constant and Michaelis-Menten constant for MAO-A.
T3 sequence (P21397 whole entry): T1 sequence (P21397 whole entry)
Outline: (§2)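 MAO-A at 0.16 μM final, raised to 0.32 μM for one slowly oxidized substrate. The MAO-A preparation was diluted with 3 volumes of phosphate buffer just before use, and its activity was re-checked bimonthly with kynuramine at 30 °C. Substrates at 100–2000 μM in 100 mM sodium phosphate pH 7.4; initial rates by spectrophotometry. kcat and KM from double-reciprocal plots; kcat/KM as their ratio.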

[4] = biological target: T2, Amine oxidase [flavin-containing] B; experiment: Kinetic value evaluated as catalyzed oxidation rate (kcat).; conditions: cattle
Outline: (§3)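 kcat from initial oxidation rates, read by spectrophotometer, with test compounds at 100–2000 μM final in 100 mM sodium phosphate pH 7.4, using 0.16 μM MAO-A or 0.08 μM MAO-B. kcat and KM came from double-reciprocal plots. Repeat determinations were made on selected substrates at different times.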

[5] = biological target: T4, Monoamine oxidase B (amine oxidase [flavin-containing] B) (Bos taurus, UniProt P56560); experiment: (§4) Michaelis-Menten constant for Monoamine oxidase B catalyzed oxidation (KM).; conditions: cattle; outline: as §1
T4 sequence (P56560 whole entry): T2 sequence (P56560 whole entry)

[6] = biological target: T3, Amine oxidase [flavin-containing] A; experiment: Kinetic value evaluated as catalyzed oxidation (kcat).; outline: as §3
[7] = biological target: T2, Amine oxidase [flavin-containing] B; experiment: as §4; conditions: cattle; outline: as §1
[8] = biological target: T3, Amine oxidase [flavin-containing] A; experiment: Michaelis-Menten constant for Monoamine oxidase A-catalyzed oxidation (KM).; outline: as §2

Structure (SMILES)	Km [1]	k cat/Km [2]	k cat/Km [3]	k cat [4]	Km [5]	k cat [6]	Km [7]	Km [8]
CN1CC=C(c2ccccc2)CC1	654 µM	23850 M⁻¹ s⁻¹	783 M⁻¹ s⁻¹	4.55 s⁻¹	191 µM	0.517 s⁻¹	–	–
CN1CC=C(Oc2ccccc2)CC1	–	69180 M⁻¹ s⁻¹	39320 M⁻¹ s⁻¹	4.02 s⁻¹	–	2.17 s⁻¹	58 µM	55 µM
CN1CC=C(Oc2ccc(-c3ccccc3)cc2)CC1	–	6050 M⁻¹ s⁻¹	28500 M⁻¹ s⁻¹	1.72 s⁻¹	–	2.88 s⁻¹	284 µM	101 µM
